Experimental findings from ChEMBL document CHEMBL3877303 (J Med Chem, 2017) are described below.

A short description of data set [1]: Anticancer activity against human K562 cells xenografted in nu/nu mouse assessed as tumor weight at 50 mg/kg administered via oral gavage measured after 28 days (reference value: 6.75 g). It counts as functional. A digest of the protocol:
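Female nu/nu mice received ten million K562 cells subcutaneously in the right flank, in PBS mixed 1:1 with Matrigel. Daily oral gavage began at 200-400 mm³ tumor size, with 4 or 5 mice per group. Dosing was 25, 50 or 100 mg/kg/d or vehicle (0.5% methylcellulose/0.4% Tween80) for 28 days. Body weight and tumor size were normalized to initial values, and final tumor weight was recorded. Data are mean ± SEM.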

Data set [2] addresses Platelet-derived growth factor receptor beta (Homo sapiens, UniProt P09619). Description: Inhibition of recombinant His-tagged human PDGFR-beta cytoplasmic domain (558 to 1106 residues) expressed in baculovirus expression system measured after 1 hr by FRET based Z'Lyte assay. A digest of the protocol:
(§1)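 Z'-LYTE FRET biochemical kinase assay run by Invitrogen on selected kinases identified from binding profiling; IC50 from dose-response.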

Data set [3] concerns the target Tyrosine-protein kinase Blk (Homo sapiens, UniProt P51451). Description: Inhibition of full length recombinant His-tagged human BLK cytoplasmic domain expressed in baculovirus expression system assessed as residual activity at 1 uM measured after 1 hr by FRET based Z'Lyte assay relative to control.
Data set [4] deals with T1, Mast/stem cell growth factor receptor Kit (Homo sapiens, UniProt P10721). Nature of the data set: Inhibition of c-KIT autophosphorylation at Y823 in human GIST882 cells at 0.01 to 3 uM measured after 2 hrs by immunoblotting. In kind it is cell-based. A digest of the protocol:
(§2)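 After an ice-cold PBS wash, cells were lysed in RIPA buffer (50 mM Tris pH 8.0) with protease and phosphatase inhibitors, and protein was quantified by BCA. Lysates were run on SDS-PAGE, transferred to PVDF and blocked in 5% milk/TBST. Phospho- and total proteins were probed by immunoblot with ECL detection; β-actin served as loading control.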
(In general: Immunoblotting shows a protein as a band on a membrane.)

In a further data set the test system is BaF3. Description: Inhibition of BCR/ABL p210 fusion protein H369P mutant (unknown origin) expressed in BAF3 cells assessed as growth inhibition measured after 72 hrs by CellTiter-Glo or CCK8 assay. The conditions noted are these: Homo sapiens. It counts as cell-based. A digest of the protocol: (§3)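 BaF3 lines were made by retroviral transduction with kinase-fusion MSCV vectors packaged in HEK293T cells. Cells were selected with puromycin for 48 h, then selected again without IL-3 so growth depends on the introduced kinase. […] They were seeded at 1 to 2.5×10^4 cells/mL with compound dilutions and incubated 72 h. Viability was read by CellTiter-Glo luminescence or CCK-8 absorbance (450/655 nm), normalized to DMSO control; GI50 was curve-fitted from triplicate tests.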
On the technique in general: In ATP-based viability assays light output follows the ATP content of the culture.

Data set [5] has as its target T1, Mast/stem cell growth factor receptor Kit. Description: Inhibition of c-KIT mediated signaling pathways assessed as reduction in ERK1/2 phosphorylation at T202/Y204 in human GIST882 cells at 0.03 to 10 uM measured after 2 hrs by immunoblotting. In kind it is cell-based. A digest of the protocol:
as §2

The nature of data set [6]: AUC (0 to t) in Sprague-Dawley rat at 1 mg/kg, iv. It counts as ADME, organism-based. The conditions noted are these: in vivo. Summed up:
(§4)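 Male Sprague-Dawley rats aged six to eight weeks were fasted overnight and then dosed iv or orally. Blood (~0.2 mL) was drawn from the jugular vein into heparin and kept on ice. Sampling was at 1 min to 8 h for iv and 5 min to 24 h for oral. Plasma was separated by centrifugation at 2-8 °C and stored at -80 °C until analysis.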

Data set [7] deals with Tyrosine-protein kinase Lck (Homo sapiens, UniProt P06239). Description: Inhibition of recombinant C-terminal His-tagged human LCK cytoplasmic domain expressed in baculovirus expression system measured after 1 hr by FRET based Z'Lyte assay. Summed up: as §1
Tyrosine-protein kinase Lck, sequence (P06239 whole entry, the tested form may be a part): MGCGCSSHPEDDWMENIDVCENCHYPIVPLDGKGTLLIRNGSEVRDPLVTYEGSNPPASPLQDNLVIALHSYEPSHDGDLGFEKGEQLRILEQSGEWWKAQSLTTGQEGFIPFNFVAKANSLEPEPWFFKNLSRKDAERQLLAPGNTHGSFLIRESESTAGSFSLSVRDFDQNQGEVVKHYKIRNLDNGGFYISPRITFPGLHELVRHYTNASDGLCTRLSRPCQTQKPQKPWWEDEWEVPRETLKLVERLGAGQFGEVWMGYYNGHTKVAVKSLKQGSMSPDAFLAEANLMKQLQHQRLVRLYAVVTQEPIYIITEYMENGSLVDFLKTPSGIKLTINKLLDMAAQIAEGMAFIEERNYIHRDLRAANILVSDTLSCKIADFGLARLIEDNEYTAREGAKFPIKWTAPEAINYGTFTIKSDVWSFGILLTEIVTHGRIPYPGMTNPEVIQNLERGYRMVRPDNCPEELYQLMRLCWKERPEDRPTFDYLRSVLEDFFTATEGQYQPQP
Data set [8] can be described thus: Oral bioavailability in Sprague-Dawley rat at 10 mg/kg. It counts as ADME, organism-based. The conditions noted are these: in vivo. A digest of the protocol:
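Male Sprague-Dawley rats, 6-8 weeks old, fasted overnight, dosed iv or po. Jugular vein blood (~0.2 mL, heparin) sampled at 1 min to 8 h (iv) or 5 min to 24 h (po). Plasma separated by centrifugation at 2-8 °C and stored at -80 °C before analysis.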

The nature of data set [9]: Anticancer activity against human GISTT1 cells xenografted in nu/nu mouse assessed as tumor weight at 50 mg/kg, po administered daily via oral gavage measured 21 days post compound treatment (reference value: 2.86 g).
Data set [10] in a line: Cell cycle arrest in human KU812 cells assessed as accumulation at G0/G1 phase at 0.3 uM after 12 hrs by propidium iodide/RNase staining based flow cytometry. It counts as functional. Summed up: (§5)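 Cells were exposed to serially diluted compound, then fixed in cold 70% ethanol overnight at -20 °C. They were stained with PI/RNase buffer for DNA-content cell-cycle analysis.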
(In general: A flow cytometer gives signals particle by particle.)

The nature of data set [11]: AUC (0 to infinity) in Sprague-Dawley rat at 10 mg/kg, po. In kind it is ADME, organism-based. Set-up: dose 10 mg/kg, time infinity, route oral. The conditions noted are these: in vivo. Summed up: as §4
Data set [12] deals with Epithelial discoidin domain-containing receptor 1 (Homo sapiens, UniProt Q08345). Nature of the data set: Inhibition of human GST-tagged DDR1 cytoplasmic domain expressed in baculovirus expression system assessed as residual activity at 1 uM by KINOMEscan binding assay relative to control.
The target of data set [13] is Tyrosine-protein kinase ABL1 (Homo sapiens, UniProt P00519). Nature of the data set: Inhibition of C-terminal His-tagged human ABL1 expressed in baculovirus infected SF9 cells assessed as residual activity at 1 uM using Tyr 02 peptide as substrate measured after 1 hr by FRET based Z'Lyte assay relative to control.
For data set [14], the system named is Mast/stem cell growth factor receptor Kit (Homo sapiens), P10721 [T670I]. Description: Inhibition of Tel-fused c-KIT T670I mutant (unknown origin) expressed in BAF3 cells assessed as growth inhibition measured after 72 hrs by CellTiter-Glo or CCK8 assay. It counts as cell-based. Summed up:
as §3

In data set [15] the target is Macrophage colony-stimulating factor 1 receptor (Homo sapiens, UniProt P07333). Description: Inhibition of recombinant His-tagged human CSF1R cytoplasmic domain expressed in baculovirus expression system measured after 1 hr by FRET based Z'Lyte assay. Summed up:
as §1

Data set [16] relates to Mast/stem cell growth factor receptor Kit (Homo sapiens), P10721 [N822K]. Description: Inhibition of Tel-fused c-KIT N822K mutant (unknown origin) expressed in BAF3 cells assessed as growth inhibition measured after 72 hrs by CellTiter-Glo or CCK8 assay. In kind it is cell-based. A digest of the protocol: as §3
Mast/stem cell growth factor receptor Kit (Homo sapiens), P10721 [N822K], sequence (P10721 whole entry N822K, the tested form may be a part): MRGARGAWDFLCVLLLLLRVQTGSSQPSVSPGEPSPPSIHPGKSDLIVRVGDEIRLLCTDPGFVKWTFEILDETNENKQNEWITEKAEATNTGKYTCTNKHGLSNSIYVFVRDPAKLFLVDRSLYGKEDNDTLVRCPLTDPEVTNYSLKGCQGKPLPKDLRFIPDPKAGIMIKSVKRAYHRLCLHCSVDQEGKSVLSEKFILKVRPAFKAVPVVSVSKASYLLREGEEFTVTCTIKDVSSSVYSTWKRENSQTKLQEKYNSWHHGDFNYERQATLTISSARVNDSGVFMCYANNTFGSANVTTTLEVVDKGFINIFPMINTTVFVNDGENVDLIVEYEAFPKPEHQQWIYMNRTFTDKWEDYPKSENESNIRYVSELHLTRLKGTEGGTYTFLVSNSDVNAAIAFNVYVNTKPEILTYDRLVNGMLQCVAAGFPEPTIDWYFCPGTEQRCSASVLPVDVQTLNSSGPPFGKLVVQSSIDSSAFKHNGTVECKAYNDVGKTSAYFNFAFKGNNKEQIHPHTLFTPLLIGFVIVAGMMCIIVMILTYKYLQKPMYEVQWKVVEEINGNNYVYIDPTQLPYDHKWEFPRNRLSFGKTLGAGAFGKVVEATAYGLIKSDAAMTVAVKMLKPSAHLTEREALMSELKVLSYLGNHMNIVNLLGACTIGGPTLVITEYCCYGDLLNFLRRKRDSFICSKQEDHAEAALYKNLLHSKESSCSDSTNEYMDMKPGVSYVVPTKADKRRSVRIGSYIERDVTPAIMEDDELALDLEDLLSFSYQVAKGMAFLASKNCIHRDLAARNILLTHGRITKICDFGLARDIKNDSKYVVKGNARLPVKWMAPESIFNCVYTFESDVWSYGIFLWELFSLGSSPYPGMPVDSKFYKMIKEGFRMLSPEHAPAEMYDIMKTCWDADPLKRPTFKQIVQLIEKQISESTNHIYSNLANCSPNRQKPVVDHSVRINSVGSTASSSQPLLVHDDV
Data set [17] can be described thus: Cell cycle arrest in human GIST882 cells assessed as accumulation at G0/G1 phase at 1 uM after 48 hrs by propidium iodide/RNase staining based flow cytometry. It counts as functional. Summed up:
as §5

The target in data set [18] is T1, Mast/stem cell growth factor receptor Kit. The conditions noted are these: 1 uM.
Data set [19] shares this target. The conditions noted are these: 1 uM. This is another data set of the same source.
Data set [20] shares this target. The conditions noted are these: 1 uM. This is another data set of the same source.
Data set [21] shares this target. The conditions noted are these: GISTT1, 1 uM.

Active and inactive are the calls of the source. The calls are words filed in the database; no cut-off is given here.

T1 sequence (P10721 whole entry): as the sequence (P10721 whole entry N822K, the tested form may be a part) above, with K822N counted along it
Tyrosine-protein kinase Blk, sequence (P51451 2-505 limits assumed): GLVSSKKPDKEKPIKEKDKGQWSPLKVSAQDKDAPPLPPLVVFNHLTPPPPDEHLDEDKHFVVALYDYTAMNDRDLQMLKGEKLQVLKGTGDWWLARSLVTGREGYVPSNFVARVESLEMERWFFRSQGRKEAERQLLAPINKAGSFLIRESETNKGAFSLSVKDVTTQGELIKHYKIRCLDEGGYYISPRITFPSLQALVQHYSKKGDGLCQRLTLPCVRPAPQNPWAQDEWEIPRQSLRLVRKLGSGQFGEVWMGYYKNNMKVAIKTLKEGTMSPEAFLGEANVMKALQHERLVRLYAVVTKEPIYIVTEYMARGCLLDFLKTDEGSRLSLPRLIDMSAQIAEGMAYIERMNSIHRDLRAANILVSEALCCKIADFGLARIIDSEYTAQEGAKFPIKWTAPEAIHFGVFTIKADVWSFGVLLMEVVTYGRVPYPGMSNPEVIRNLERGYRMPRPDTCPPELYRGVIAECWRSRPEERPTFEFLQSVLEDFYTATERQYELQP
Mast/stem cell growth factor receptor Kit (Homo sapiens), P10721 [T670I], sequence (P10721 whole entry T670I, the tested form may be a part): as the sequence (P10721 whole entry N822K, the tested form may be a part) above, with T670I, K822N counted along it
Platelet-derived growth factor receptor beta, sequence (P09619 whole entry, the tested form may be a part): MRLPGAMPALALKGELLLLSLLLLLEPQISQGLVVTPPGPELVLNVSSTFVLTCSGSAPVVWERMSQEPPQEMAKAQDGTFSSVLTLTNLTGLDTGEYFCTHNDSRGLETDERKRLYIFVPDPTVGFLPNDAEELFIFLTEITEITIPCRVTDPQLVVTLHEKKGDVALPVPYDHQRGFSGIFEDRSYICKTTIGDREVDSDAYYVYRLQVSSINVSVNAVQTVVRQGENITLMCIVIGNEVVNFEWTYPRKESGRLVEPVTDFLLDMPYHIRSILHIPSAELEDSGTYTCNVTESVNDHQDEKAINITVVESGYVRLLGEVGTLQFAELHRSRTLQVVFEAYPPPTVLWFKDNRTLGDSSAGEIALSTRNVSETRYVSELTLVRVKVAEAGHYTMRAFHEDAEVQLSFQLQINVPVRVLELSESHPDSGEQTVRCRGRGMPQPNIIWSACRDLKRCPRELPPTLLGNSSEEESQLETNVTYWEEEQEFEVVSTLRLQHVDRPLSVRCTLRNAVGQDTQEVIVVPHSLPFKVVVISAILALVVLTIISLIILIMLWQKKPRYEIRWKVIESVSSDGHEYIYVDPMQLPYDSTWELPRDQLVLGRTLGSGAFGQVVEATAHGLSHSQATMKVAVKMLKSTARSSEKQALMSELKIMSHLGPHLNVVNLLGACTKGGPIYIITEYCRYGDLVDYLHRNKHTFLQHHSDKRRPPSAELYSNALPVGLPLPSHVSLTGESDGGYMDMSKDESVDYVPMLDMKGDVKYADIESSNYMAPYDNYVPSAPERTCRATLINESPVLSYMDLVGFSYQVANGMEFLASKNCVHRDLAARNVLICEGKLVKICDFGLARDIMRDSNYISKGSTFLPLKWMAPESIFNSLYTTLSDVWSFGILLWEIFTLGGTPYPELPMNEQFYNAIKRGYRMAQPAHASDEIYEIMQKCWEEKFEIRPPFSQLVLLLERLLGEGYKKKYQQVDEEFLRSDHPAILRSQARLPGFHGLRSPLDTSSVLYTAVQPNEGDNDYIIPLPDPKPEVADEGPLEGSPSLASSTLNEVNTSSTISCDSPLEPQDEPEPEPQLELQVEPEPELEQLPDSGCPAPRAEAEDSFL

A word on the IC50: it is the midpoint of a concentration-inhibition curve. One may read the GI50 as the concentration giving 50% growth inhibition. The AUC(0-t) is the area under the concentration-time curve up to a stated or last time point. A low value points to less exposure. What is called bioavailability is the share of a dose that reaches the circulation, judged against a reference dose that is usually intravenous. The low end stands for poor availability, the high end for good availability. As usually defined, the AUC(0-inf) is total exposure, with the tail of the curve extrapolated. A lower AUC(0-inf) goes with low exposure. Turning to `Cc1ccc(C(=O)N2CCC(Oc3cc(NC(=O)c4ccc(CN5CCN(C)CC5)c(C(F)(F)F)c4)ccc3C)CC2)cn1`, the Activity amounted to 6.51 g in [1]; 0.45% in [3]; 2.19 g in data set [9]; 0.35% in [12]; 0.3% in data set [13]. The IC50 worked out at 80 nM in data set [2], 12 nM in data set [7] and 227 nM in data set [15]. In addition, the inhibition result in data set [4] and in data set [5] was “Active” each time. Further, the GI50 with BaF3 came out at 980 nM; in data set [14], 1850 nM; in [16], 124 nM. In [6], this compound displayed an AUC(0-t) of 510 ng·h/mL. Moreover, the bioavailability in [8] worked out at 47.5%. Further, the outcome in [10] was Active. For the same compound, the AUC(0-inf) in data set [11] worked out at 2430 ng·h/mL.
With `Cc1ccc(NC(=O)c2ccc(CN3CCN(C)CC3)cc2)cc1Nc1nccc(-c2cccnc2)n1` [IMATINIB], the result in [17] was Active. Moreover, the inhibition entry in [18], in data set [19], in [20] and in data set [21] was “Active” in each case.
